Reference: ChEMBL document CHEMBL1157665, “Novel 4-thiazolidinone derivatives as potential antifungal and antibacterial drugs” (2010)

Columns and labels:
Pseudomonas aeruginosa [1] = test: Antibacterial activity against Pseudomonas aeruginosa ATCC 27853 after 72 hrs by serial sub-cultivation method; type: functional; details: ATCC 27853, 72 h
Summary of the method: (§1)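 MBC was found by serial sub-cultivation of 2 µl from the MIC wells into plates holding 100 µl broth per well, then incubation for 72 h. MBC is the lowest concentration with no visible growth, i.e. 99.5% killing of the original inoculum. Bacterial inoculum was 1.0 × 10^4 cfu per well in LB broth. Duplicate, repeated three times.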

Aspergillus flavus [2] = test: Antifungal activity against Aspergillus flavus ATCC 9643 after 72 hrs by serial dilution method; type: functional; details: ATCC 9643, 72 h
Summary of the method: (§2)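 Fungi were kept on malt agar at 4 °C and sub-cultured monthly. Spores were washed off the agar with sterile 0.85% saline containing 0.1% Tween 80 (v/v). Modified microdilution in 96-well plates. MIC is the lowest concentration with no visible growth under the binocular microscope. Inoculum checked on malt agar for contamination and validity.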

Micrococcus flavus [3] = test: Antibacterial activity against Micrococcus flavus ATCC 10240 after 24 hrs; type: functional; details: ATCC 10240, 24 h
Summary of the method: (§3)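 Broth microdilution MIC in 96-well plates. Compounds in LB broth with bacterial inoculum of 1.0 × 10^4 cfu per well, from suspensions adjusted with sterile saline to 1.0 × 10⁵ CFU/ml. Incubated 24 h at […] as printed. MIC taken as the lowest concentration with no visible growth under the binocular microscope. OD at 655 nm also read against blank. Streptomycin and ampicillin as positive controls. Duplicate, repeated three times.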

Bacillus cereus [4] = test: Antibacterial activity against Bacillus cereus clinical isolate after 24 hrs; type: functional; summary of the method: as §3
Penicillium ochrochloron [5] = test: Antifungal activity against Penicillium ochrochloron ATCC 9112 after 72 hrs by serial dilution method; type: functional; details: ATCC 9112, 72 h; summary of the method: as §2
Escherichia coli [6] = test: Antibacterial activity against Escherichia coli ATCC 35210 after 72 hrs by serial sub-cultivation method; type: functional; details: ATCC 35210, 72 h; summary of the method: as §1
Talaromyces funiculosus [7] = test: Antifungal activity against Penicillium funiculosum ATCC 36839 after 72 hrs by serial sub-cultivation method; type: functional; details: ATCC 36839, 72 h
Summary of the method: (§4)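 MFC was found by serial sub-cultivation of 2 µl into plates holding 100 µl broth per well, then incubation 72 h at 28 °C. MFC is the lowest concentration with no visible growth, taken as 99.5% killing of the original inoculum. Spore inocula came from malt agar cultures washed with 0.85% saline and 0.1% Tween 80.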

Pseudomonas aeruginosa [8] = test: Antibacterial activity against Pseudomonas aeruginosa ATCC 27853 after 24 hrs; type: functional; details: ATCC 27853, 24 h; summary of the method: as §3
Aspergillus fumigatus [9] = test: Antifungal activity against Aspergillus fumigatus plant isolate after 72 hrs by serial dilution method
Fulvia fulva [10] = test: Antifungal activity against Fulvia fulva TK 5318 after 72 hrs by serial sub-cultivation method; type: functional; details: TK 5318, 72 h; summary of the method: as §4
Aspergillus niger [11] = test: Antifungal activity against Aspergillus niger ATCC 6275 after 72 hrs by serial sub-cultivation method; type: functional; details: ATCC 6275, 72 h; summary of the method: as §4
Trichoderma viride [12] = test: Antifungal activity against Trichoderma viride IAM 5061 after 72 hrs by serial dilution method; type: functional; details: IAM 5061, 72 h; summary of the method: as §2
Staphylococcus aureus [13] = test: Antibacterial activity against Staphylococcus aureus ATCC 6538 after 24 hrs; type: functional; details: ATCC 6538, 24 h; summary of the method: as §3
Aspergillus fumigatus [14] = test: Antifungal activity against Aspergillus fumigatus plant isolate after 72 hrs by serial sub-cultivation method
Escherichia coli [15] = test: Antibacterial activity against Escherichia coli ATCC 35210 after 24 hrs; type: functional; details: ATCC 35210, 24 h; summary of the method: as §3
Aspergillus niger [16] = test: Antifungal activity against Aspergillus niger ATCC 6275 after 72 hrs by serial dilution method; type: functional; details: ATCC 6275, 72 h; summary of the method: as §2
Proteus mirabilis [17] = test: Antibacterial activity against Proteus mirabilis after 72 hrs by serial sub-cultivation method; type: functional; summary of the method: as §1
Salmonella typhimurium [18] = test: Antibacterial activity against Salmonella Typhimurium ATCC 13311 after 72 hrs by serial sub-cultivation method; type: functional, Salmonella enterica subsp. enterica serovar Typhimurium; details: Salmonella enterica, ATCC 13311, 72 h; summary of the method: as §1
Aspergillus flavus [19] = test: Antifungal activity against Aspergillus flavus ATCC 9643 after 72 hrs by serial sub-cultivation method; type: functional; details: ATCC 9643, 72 h; summary of the method: as §4
Listeria monocytogenes [20] = test: Antibacterial activity against Listeria monocytogenes NCTC 7973 after 72 hrs by serial sub-cultivation method; type: functional; details: NCTC 7973, 72 h; summary of the method: as §1
Proteus mirabilis [21] = test: Antibacterial activity against Proteus mirabilis after 24 hrs; type: functional; summary of the method: as §3
Salmonella typhimurium [22] = test: Antibacterial activity against Salmonella Typhimurium ATCC 13311 after 24 hrs; type: functional, Salmonella enterica subsp. enterica serovar Typhimurium; details: Salmonella enterica, ATCC 13311, 24 h; summary of the method: as §3
Talaromyces funiculosus [23] = test: Antifungal activity against Penicillium funiculosum ATCC 36839 after 72 hrs by serial dilution method; type: functional; details: ATCC 36839, 72 h; summary of the method: as §2
Aspergillus versicolor [24] = test: Antifungal activity against Aspergillus versicolor ATCC 11730 after 72 hrs by serial sub-cultivation method; type: functional; details: ATCC 11730, 72 h; summary of the method: as §4
Fulvia fulva [25] = test: Antifungal activity against Fulvia fulva TK 5318 after 72 hrs by serial dilution method; type: functional; details: TK 5318, 72 h; summary of the method: as §2
Micrococcus flavus [26] = test: Antibacterial activity against Micrococcus flavus ATCC 10240 after 72 hrs by serial sub-cultivation method; type: functional; details: ATCC 10240, 72 h; summary of the method: as §1
Penicillium ochrochloron [27] = test: Antifungal activity against Penicillium ochrochloron ATCC 9112 after 72 hrs by serial sub-cultivation method; type: functional; details: ATCC 9112, 72 h; summary of the method: as §4
Listeria monocytogenes [28] = test: Antibacterial activity against Listeria monocytogenes NCTC 7973 after 24 hrs; type: functional; details: NCTC 7973, 24 h; summary of the method: as §3
Staphylococcus aureus [29] = test: Antibacterial activity against Staphylococcus aureus ATCC 6538 after 72 hrs by serial sub-cultivation method; type: functional; details: ATCC 6538, 72 h; summary of the method: as §1
Trichoderma viride [30] = test: Antifungal activity against Trichoderma viride IAM 5061 after 72 hrs by serial sub-cultivation method; type: functional; details: IAM 5061, 72 h; summary of the method: as §4
Aspergillus versicolor [31] = test: Antifungal activity against Aspergillus versicolor ATCC 11730 after 72 hrs by serial dilution method; type: functional; details: ATCC 11730, 72 h; summary of the method: as §2
Bacillus cereus [32] = test: Antibacterial activity against Bacillus cereus clinical isolate after 72 hrs by serial sub-cultivation method; type: functional; summary of the method: as §1

O=C1N/C(=N/c2nc(C34CC5CC(CC(C5)C3)C4)cs2)S/C1=C\c1ccccc1Cl
63.7 µM: MBC (Proteus mirabilis [17])
43.8 µM: MBC (Pseudomonas aeruginosa [1]) | MBC (Escherichia coli [6]) | MBC (Salmonella typhimurium [18]) | MBC (Listeria monocytogenes [20]) | MIC (Proteus mirabilis [21]) | MBC (Staphylococcus aureus [29]) | MBC (Bacillus cereus [32])
23.8 µM: MBC (Micrococcus flavus [26])
11 µM: MIC (Aspergillus flavus [2]) | MIC (Penicillium ochrochloron [5]) | MIC (Trichoderma viride [12]) | MIC (Aspergillus niger [16]) | MIC (Fulvia fulva [25])
21.9 µM: MIC (Bacillus cereus [4]) | MIC (Pseudomonas aeruginosa [8]) | MFC (Aspergillus niger [11]) | MIC (Staphylococcus aureus [13]) | MFC (Aspergillus fumigatus [14]) | MIC (Escherichia coli [15]) | MFC (Aspergillus flavus [19]) | MIC (Salmonella typhimurium [22]) | MIC (Talaromyces funiculosus [23]) | MFC (Aspergillus versicolor [24]) | MFC (Penicillium ochrochloron [27]) | MIC (Listeria monocytogenes [28]) | MFC (Trichoderma viride [30])
16.4 µM: MIC (Micrococcus flavus [3]) | MIC (Aspergillus fumigatus [9]) | MFC (Fulvia fulva [10]) | MIC (Aspergillus versicolor [31])
32.3 µM: MFC (Talaromyces funiculosus [7])

O=C1N/C(=N/c2nc(C34CC5CC(CC(C5)C3)C4)cs2)S/C1=C\c1ccc(Cl)cc1
16.4 µM: MIC (Bacillus cereus [4]) | MIC (Penicillium ochrochloron [5]) | MFC (Fulvia fulva [10]) | MFC (Trichoderma viride [30]) | MIC (Aspergillus versicolor [31])
21.9 µM: MFC (Talaromyces funiculosus [7]) | MIC (Pseudomonas aeruginosa [8]) | MFC (Aspergillus niger [11]) | MIC (Staphylococcus aureus [13]) | MFC (Aspergillus fumigatus [14]) | MIC (Escherichia coli [15]) | MFC (Aspergillus flavus [19]) | MIC (Salmonella typhimurium [22]) | MFC (Aspergillus versicolor [24]) | MBC (Micrococcus flavus [26]) | MFC (Penicillium ochrochloron [27]) | MIC (Listeria monocytogenes [28]) | MBC (Bacillus cereus [32])
65.7 µM: MBC (Proteus mirabilis [17])
43.8 µM: MBC (Pseudomonas aeruginosa [1]) | MBC (Escherichia coli [6]) | MBC (Salmonella typhimurium [18]) | MBC (Listeria monocytogenes [20]) | MIC (Proteus mirabilis [21]) | MBC (Staphylococcus aureus [29])
11 µM: MIC (Aspergillus flavus [2]) | MIC (Micrococcus flavus [3]) | MIC (Aspergillus fumigatus [9]) | MIC (Trichoderma viride [12]) | MIC (Aspergillus niger [16]) | MIC (Talaromyces funiculosus [23]) | MIC (Fulvia fulva [25])

COc1cc(/C=C2\S/C(=N\c3nc(C45CC6CC(CC(C6)C4)C5)cs3)NC2=O)ccc1O
21.9 µM: MFC (Talaromyces funiculosus [7]) | MFC (Fulvia fulva [10]) | MFC (Aspergillus niger [11]) | MIC (Staphylococcus aureus [13]) | MFC (Aspergillus fumigatus [14]) | MFC (Aspergillus flavus [19]) | MBC (Listeria monocytogenes [20]) | MIC (Salmonella typhimurium [22]) | MFC (Aspergillus versicolor [24]) | MBC (Micrococcus flavus [26]) | MFC (Penicillium ochrochloron [27]) | MFC (Trichoderma viride [30]) | MBC (Bacillus cereus [32])
11 µM: MIC (Micrococcus flavus [3]) | MIC (Bacillus cereus [4]) | MIC (Trichoderma viride [12]) | MIC (Escherichia coli [15]) | MIC (Fulvia fulva [25]) | MIC (Listeria monocytogenes [28])
65.7 µM: MBC (Proteus mirabilis [17])
16.4 µM: MIC (Aspergillus flavus [2]) | MIC (Penicillium ochrochloron [5]) | MBC (Escherichia coli [6]) | MIC (Pseudomonas aeruginosa [8]) | MIC (Aspergillus fumigatus [9]) | MIC (Aspergillus niger [16]) | MIC (Talaromyces funiculosus [23]) | MIC (Aspergillus versicolor [31])
43.8 µM: MBC (Pseudomonas aeruginosa [1]) | MBC (Salmonella typhimurium [18]) | MIC (Proteus mirabilis [21]) | MBC (Staphylococcus aureus [29])

O=C1N/C(=N/c2nc(C34CC5CC(CC(C5)C3)C4)cs2)S/C1=C\c1cccc(Cl)c1
11 µM: MIC (Micrococcus flavus [3]) | MIC (Aspergillus fumigatus [9]) | MIC (Trichoderma viride [12]) | MIC (Aspergillus niger [16]) | MFC (Penicillium ochrochloron [27]) | MIC (Aspergillus versicolor [31])
21.9 µM: MFC (Talaromyces funiculosus [7]) | MIC (Pseudomonas aeruginosa [8]) | MFC (Fulvia fulva [10]) | MFC (Aspergillus niger [11]) | MFC (Aspergillus fumigatus [14]) | MIC (Escherichia coli [15]) | MFC (Aspergillus flavus [19]) | MIC (Salmonella typhimurium [22]) | MIC (Talaromyces funiculosus [23]) | MFC (Aspergillus versicolor [24]) | MBC (Micrococcus flavus [26]) | MIC (Listeria monocytogenes [28]) | MFC (Trichoderma viride [30]) | MBC (Bacillus cereus [32])
16.4 µM: MIC (Aspergillus flavus [2]) | MIC (Bacillus cereus [4]) | MIC (Staphylococcus aureus [13]) | MIC (Fulvia fulva [25])
65.7 µM: MBC (Proteus mirabilis [17])
43.8 µM: MBC (Pseudomonas aeruginosa [1]) | MBC (Escherichia coli [6]) | MBC (Salmonella typhimurium [18]) | MBC (Listeria monocytogenes [20]) | MIC (Proteus mirabilis [21]) | MBC (Staphylococcus aureus [29])
5.5 µM: MIC (Penicillium ochrochloron [5])
